Data on 11 molecules can be found in ChEMBL document CHEMBL5107994, “Biphenyl scaffold for the design of NMDA-receptor negative modulators: molecular modeling, synthesis, and biological activity” (RSC Med Chem, 2022).

For experiment [1], the target named is Glutamate NMDA receptor. The experiment is described as follows: Displacement of 3[H]ifenprodil from NMDA receptor in Wistar rat brain membrane incubated for 2 hrs by scintillation counting method. Format: cell membranes. Put shortly:
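Rat hippocampal membranes prepared in HEPES/Tris pH 7.6 buffers with repeated EDTA washes, stored in liquid nitrogen. Incubated with [3H]-ifenprodil (40 nM working-solution aliquot) for 2 h at room temperature. Nonspecific binding measured with 10 μM unlabeled ifenprodil. Test compounds over 10^-8 to 10^-3 M. Filtration on polyethyleneimine-soaked GF/B filters, then scintillation counting. Each concentration run in triplicate and averaged.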

Experiment [2] concerns the target Glutamate NMDA receptor. The experiment is described as follows: Negative allosteric modulator activity at NMDA receptor in Wistar rat hippocampal CA1 neuronal membrane assessed as inhibition of NMDA and glycine induced current response by whole-cell patch clamp technique. Conditions: hippocampal ca1 neurone. Format: cell membranes. Put shortly: (§1)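 Acutely vibrodissociated CA1 pyramidal neurons from 13–18-day male Wistar rats, whole-cell recorded at –80 mV at room temperature. 100 μM NMDA + 10 μM glycine activated the receptors. Steady-state current block was measured across concentrations and fitted with the Hill equation for the concentration-inhibition relationship. At least four experiments, mean ± SD.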
In general terms: The patch-clamp technique gives a direct electrical read-out from membranes.

Experiment [3] addresses T1, Glutamate NMDA receptor (Rattus norvegicus) (UniProt P35439+Q00959+Q00960+Q00961+Q62645+Q8VHN2+Q9R1M7). The experiment is described as follows: Negative allosteric modulator activity at NMDA receptor in Wistar rat hippocampal CA1 neuronal membrane assessed as inhibition of NMDA and glycine induced current response by measuring maximum efficacy by whole-cell patch clamp technique. Format: cell membranes. The note with it: Hippocampal CA1 neurone, filed as negative allosteric modulator. Put shortly:
as §1

For experiment [4], the target named is T1, Glutamate NMDA receptor (Rattus norvegicus). The experiment is described as follows: Negative allosteric modulator activity at NMDA receptor in Wistar rat hippocampal CA1 neuronal membrane assessed as inhibition of NMDA and glycine induced current response at 0.3 uM by whole-cell patch clamp technique. Format: cell membranes. The note with it: Hippocampal CA1 neurone, filed as negative allosteric modulator. The procedure, abridged: (§2)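 Male Wistar rats, 13–18 d old. CA1 pyramidal neurons isolated from hippocampal slices by vibrodissociation. Whole-cell patch clamp at room temperature, holding potential –80 mV, with 70–80% series-resistance compensation. Currents evoked by 100 μM NMDA plus 10 μM glycine. Percent block of the steady-state current measured at each compound concentration. Means ± SD from at least four experiments.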

For experiment [5] the target is unchanged. Nature of the experiment: Negative allosteric modulator activity at NMDA receptor in Wistar rat hippocampal CA1 neuronal membrane assessed as inhibition of NMDA and glycine induced current response at 3 uM by whole-cell patch clamp technique. Format: cell membranes. Conditions: Hippocampal CA1 neurone, filed as negative allosteric modulator. The procedure, abridged:
as §2

Experiment [6] has the same target. The experiment is described as follows: Negative allosteric modulator activity at NMDA receptor in Wistar rat hippocampal CA1 neuronal membrane assessed as inhibition of NMDA and glycine induced current response at 0.03 uM by whole-cell patch clamp technique. Format: cell membranes. Conditions: Hippocampal CA1 neurone. Put shortly:
as §2

Another experiment deals with Mus musculus. Nature of the experiment: Antidepressant activity in ICR (CD-1) mouse assessed as decrease in immobility time at 160 mg/kg, po and measured after 1 hr by forced swim test. The class given is functional, organism-based. Put shortly:
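Adult male ICR (CD-1) mice, 20–25 g, n=10 per group, dosed orally 1 h before a one-day forced swim test. Solutions were prepared on the day. Each mouse swam 5 min in a cylinder with at least 20 cm of water at 24–26°C, with fresh water per animal, and was videotaped. Total immobility (passive floating) was compared with an […] saline/5% DMSO group by Mann-Whitney U-test.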

Experiment [7] has as its target T1, Glutamate NMDA receptor (Rattus norvegicus). The experiment is described as follows: Negative allosteric modulator activity at NMDA receptor in Wistar rat hippocampal CA1 neuronal membrane assessed as inhibition of NMDA and glycine induced current response at 30 uM by whole-cell patch clamp technique. Format: cell membranes. The note with it: Hippocampal CA1 neurone. The procedure, abridged: as §2

Activity calls are given as the source filed them. No cut-off for these calls is given here.

As for `CS(=O)(=O)Nc1cccc(NCC(O)c2ccc(-c3ccc(Br)cc3)cc2)c1` (configuration not stated), the IC50 (as a rule, the concentration that inhibits the measured activity by half) on Glutamate NMDA receptor [1] was determined as 1 µM; on Glutamate NMDA receptor [2], 0.05 µM. Moreover, in experiment [3], the Emax (in general, the maximal effect, on the per cent scale that the assay sets) came to 78%.
Consider `CS(=O)(=O)Nc1cccc(NCC(O)c2ccc(-c3ccccc3)cc2)c1` (configuration not stated), for which the IC50 on Glutamate NMDA receptor [1] was determined as 5.4 µM; at Glutamate NMDA receptor [2] it was 0.1 µM. Also, the inhibition (usually the relative decrease from the control value, in per cent) in experiment [4] came to 61%; in experiment [5], 76%; in experiment [6] it was 25%. Moreover, the Emax in experiment [3] was 83%.
Regarding `CNCCC(Oc1ccc(C(F)(F)F)cc1)c1ccccc1` (configuration not stated), the outcome in the experiment with Mus musculus was Active.
On to `Oc1cccc(OCC(O)c2ccc(-c3ccccc3)cc2)c1` (configuration not stated), for which the results for the IC50 at Glutamate NMDA receptor [1] and on Glutamate NMDA receptor [2] were 30 µM and 5 µM, respectively. The Emax in experiment [3] is 62%.
For `Oc1cccc(NCC(O)c2ccc(-c3ccccc3)cc2)c1` (configuration not stated), in that order: 4.2 µM, 0.45 µM and 72%.
As for `C[C@H]([C@@H](O)c1ccc(O)cc1)N1CCC(Cc2ccccc2)CC1`, the Emax in experiment [3] is 62%.
Regarding `OC(COc1ccccc1)c1ccc(-c2ccccc2)cc1` (configuration not stated), the concentration for half-maximal inhibition (IC50) was above 100 µM at Glutamate NMDA receptor [1] and above 30 µM on Glutamate NMDA receptor [2]. In experiment [7], the inhibition was 37%.
`Oc1ccc(OCC(O)c2ccc(-c3ccccc3)cc2)cc1` (configuration not stated): the IC50 at Glutamate NMDA receptor [1] is above 100 µM; on Glutamate NMDA receptor [2], above 30 µM. Besides, the inhibition in experiment [7] was 36%.
For the molecule `NC(COc1cccc(O)c1)c1ccc(-c2ccccc2)cc1` (configuration not stated), the IC50 amounted to 41 µM at Glutamate NMDA receptor [1] and 5 µM on Glutamate NMDA receptor [2]. Besides, the Emax in experiment [3] stood at 65%.
Regarding `OC(CNc1ccccc1)c1ccc(-c2ccccc2)cc1` (configuration not stated), the IC50 was above 100 µM on Glutamate NMDA receptor [1] and above 30 µM at Glutamate NMDA receptor [2]. Besides, the inhibition in experiment [7] (filed as negative allosteric modulator) was 42%.
Regarding `CCNc1cccc(NCC(O)c2ccc(-c3ccccc3)cc2)c1` (configuration not stated), the values for the IC50 at Glutamate NMDA receptor [1] and on Glutamate NMDA receptor [2] were above 100 µM and above 30 µM, respectively. Besides, the inhibition in experiment [7] was 10%.
